# Source: PubChem
# Insulin prom act: TRM-6 insulin promoter activation; activation, % at 2 µM; actives 0.81% (n = 130,000); TRM-6 cells (human fetal islet line), insulin promoter eGFP reporter, imaging; plate-scaled: unstimulated 0, stimulated control 100;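 active = activation at 2 µM above a set limit, confirmed on inspection of the cell images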;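 also: share of cells whose green reporter signal exceeds an intensity cutoff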
#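 test system = TRM-6 insulin promoter–eGFP reporter cells | benchmarks = stimulated versus unstimulated wells as plate controls | read-out basis = percent cells above green-intensity threshold, converted to percent activation versus plate controls | detection = fixed-cell fluorescence microscopy, eGFP plus Hoechst | incubation = tamoxifen pre-incubation 15 h overnight, then compound exposure 48 h at 37 °C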
# A number is an active result; n = inactive. Shown is part of a subset that was picked to be rich in hits.
SMILES,Insulin prom act
Cc1ccc(-c2nnc(C)c(N3CCOCC3)n2)cc1,n
COc1ccc(CCn2nnnc2C(CC(C)C)N2CCN(c3ncccn3)CC2)cc1OC (stereo unspecified),n
O=C(CN1C(=O)S/C(=C/c2ccc(N3CCOCC3)cc2)C1=O)N1CCOCC1,n
COc1ccc(CCNC(=O)c2cc(S(=O)(=O)N3CCC4(CC3)OCCO4)ccc2F)cc1OC,n
CC(=O)N1N=C(c2ccncc2)OC12CCCC2,543
Cc1cccnc1CCNC(=O)CC1C(=O)NCCN1CC1CCCCC1 (stereo unspecified),n
Cc1ccc(-c2nnn(CC(=O)N(CC3CCCO3)C(C(=O)NC3CCCC3)c3ccc(O)cc3)n2)o1 (stereo unspecified),n
CC(C)C(=O)Nc1cccc(S(=O)(=O)c2cccc(NC(=O)C(C)C)c2)c1,487.5
CCN(CC(=O)NC1CCS(=O)(=O)C1)C(=O)/C=C/c1cccs1 (stereo unspecified),n
CC(=O)c1ccc2cccc3c2c1N=CN3C,130.0
COc1cc(NS(=O)(=O)c2ccc3c(c2)n(C)c(=O)n3C)cc(OC)c1,n
O=c1c(-c2ccco2)[n+]([O-])c2ccccc2n1OCc1ccccn1,n
N#CCCn1cc(C(=O)Nc2ccccc2Br)c(-c2cccs2)n1,457
CCc1ccc(C(=O)NNC(=O)OC)cc1,n
Cc1ncc(CSc2nnnn2-c2ccccc2)c(N)n1,n
Cc1oc(-c2ccccc2Cl)nc1CSc1nc2c(c(=O)[nH]1)CCC2,n
Cc1ccc(CSC2=NCCN2S(=O)(=O)c2ccccc2)cc1,464
Cc1ccc(NC(=S)N(CCCN(C)C)Cc2cc3cc4c(cc3[nH]c2=O)OCO4)c(C)c1,n
CC(C)NC(=O)NC(=O)COC(=O)c1cccc(S(=O)(=O)N2CCCCC2)c1,n
COc1ccc(Nc2nnc(-c3ccc(N4CCOCC4)c([N+](=O)[O-])c3)c3ccccc23)cc1,n
N/C(=N\OC(=O)c1ccc(Br)cc1)c1ccccc1,n
Cc1ccccc1C(=O)O/N=C(\N)c1ccncc1,508.3
COc1ccc(CN2CCN(C(=O)C3CCC(CNS(=O)(=O)c4ccccc4)CC3)CC2)c(OC)c1OC (stereo unspecified),n
CSc1ccc(CNc2ccc(C)c(C)c2)cc1,n
Cn1c(N)c(C(=O)COC(=O)CSc2ccc(Cl)cc2)c(=O)n(C)c1=O,n
SMILES,Insulin prom act
CCc1ccc(NC(=S)NCC2CCCN2CC)cc1 (stereo unspecified),n
COc1ccc(NC(=O)c2ccc3c(c2)NC(=O)CO3)cc1OC,n
COc1ccc(C(=O)/C=C/c2ccc(OC)c(Cn3nnc4ccccc43)c2)cc1,n
Cc1ccc(S(=O)(=O)CC(=O)Nc2ccc(Cl)cn2)cc1,n
CCCCCC/C(=N\NS(C)(=O)=O)c1ccccc1,n
COC(CNC(=O)c1c[nH]c2ccc(S(=O)(=O)N3CCC4(CC3)OCCO4)cc2c1=O)OC,400
COc1ccc(C)cc1NC(=O)C(c1ccccc1)N1CCNC(=O)C1 (stereo unspecified),n
COc1ccc(/C=C/CN2CCCC(CCC(=O)NCc3ccc(F)c(F)c3)C2)cc1 (stereo unspecified),n
CCOCCCNc1nc2c(C)cccn2c(=O)c1/C=C1\SC(=S)N(CC(C)C)C1=O,223
C=CCN1C(=O)/C(=C\c2ccc(OC(=O)c3ccco3)c(OC)c2)SC1=S,n
Cc1c(NC(=O)COC(=O)CCC(=O)c2ccc(Cl)cc2)c(=O)n(-c2ccccc2)n1C,n
CC1=C(CC/C(C)=N/NC(N)=S)C(C)(C)CCC1,n
CCN(C(=O)COC(=O)/C=C/c1ccccc1)C1CCCCC1,n
CC(C)(C)C(=O)Nc1cc(C(F)(F)F)ccc1N1CCOCC1,n
COC(=O)c1[nH]c2ccc(C)cc2c1NC(=O)CN1CCCc2ccccc21,n
CC[n+]1c(/C=C(\C)Nc2ccccc2)sc2ccccc21,n
O=C1CCCC(=O)N1c1ccc(O)cc1,267
Cc1nc2ccc([N+](=O)[O-])cc2s1,n
COc1ccc(/C(O)=C/c2nc3ccc(C(=O)NCCc4cccc(C)c4)cc3[nH]c2=O)cc1OC,n
O=C(c1ccco1)N1CCN(C(c2coc3ccc(Cl)cc3c2=O)c2nnnn2C2CCCC2)CC1 (stereo unspecified),n
CCN1C(=O)CC(N2CCN(c3cccc(OC)c3)CC2)C1=O (stereo unspecified),n
COc1ccc(NC(=O)c2ccc([N+](=O)[O-])cc2[N+](=O)[O-])c(OC)c1,n
Cc1ccc(-c2ccc(C(=O)O)c(C)n2)cc1,386
CC(=O)Nc1ccc(C(=O)NNC(=O)Cc2ccccc2)cc1,n
CC(C)CNC(=O)c1ccc(COc2ccc(Cl)cc2Cl)o1,n
COc1cc(NC(=O)CSCC(=O)Nc2cccc(C(F)(F)F)c2)c(Cl)cc1Cl,n
